Here are results for one compound from ChEMBL document CHEMBL4261600 (Eur J Med Chem, 2018).

One series deals with HL-60. Nature of the series: Antiproliferative activity against human HL60 cells after 72 hrs by Celltiter-Glo assay. In kind it is functional. To be noted: HL-60, 72 h. A digest of the protocol:
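Cells seeded at 3000/well in 96-well plates, exposed to serially diluted compound for 72 h at 37 °C, 5% CO2. Viability read by CellTiter-Glo luminescence and normalized to DMSO control. GI50 derived from curve fit, mean of three independent measurements. Culture media: DMEM/10% FBS for adherent lines; IMDM for MV4-11 and MEC-1/2; RPMI 1640 for suspension lines and CHL.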

A short description of series [1]: Cmax in Sprague-Dawley rat at 3 mg/kg, iv by LC-MS/MS analysis. Type of series: ADME, organism-based. More on the design: dose 3 mg/kg, route intravenous. The note with it: in vivo.
A short description of series [2]: AUC (0 to t) in mouse at 3 mg/kg, iv by LC-MS/MS analysis. Type of series: ADME, organism-based. The note with it: in vivo. The essentials:
(§1)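 Non-compartmental PK. Male SD rats 190-210 g, mice and beagle dogs acclimatized one week, fasted 12 h with water, split into iv and po groups (mice 48, rats 6, dogs 6). iv 3/3/2 mg/kg (mice/rats/dogs); po 10/20/10 mg/kg; vehicle DMSO in 5% glucose water. Blood at 2 or 5 to 720 min; plasma protein-precipitated with methanol, caffeine internal standard, LC-MS/MS.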

Series [3] can be described thus: AUC (0 to infinity) in Sprague-Dawley rat at 20 mg/kg, po by LC-MS/MS analysis. Type of series: ADME, organism-based. More on the design: dose 20 mg/kg, route oral, time infinity. To be noted: in vivo. A digest of the protocol:
as §1

The nature of series [4]: Clearance in mouse at 3 mg/kg, iv by LC-MS/MS analysis. In kind it is ADME, organism-based. To be noted: in vivo.
Series [5] has as its target Tyrosine-protein kinase receptor UFO (Homo sapiens) (UniProt P30530). As to the kind of experiment: Binding affinity to wild-type human partial length AXL (R497 to Y821 residues) expressed in bacterial expression system assessed as remaining unbound target protein level at 1000 nM by Kinomescan method relative to control. A digest of the protocol: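 KINOMEscan competition binding profile across a panel of 468 kinases and mutants, with the inhibitor tested at a single concentration of 1 μM. Binding is reported as percent of control, meaning signal relative to a DMSO control.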

For series [6], the target named is Calcium/calmodulin-dependent protein kinase type 1 (Homo sapiens) (UniProt Q14012). Nature of the series: Binding affinity to wild-type human full length CAMK1 (M1 to L370 residues) expressed in bacterial expression system assessed as remaining unbound target protein level at 1000 nM by Kinomescan method relative to control. A digest of the protocol: (§2)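 Single-point competition binding screen across a panel of 468 kinases and mutants, with the inhibitor at 1 μM. Binding is read out as percent of a DMSO control, and targets below 1 percent control were classed as strong binders.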
Calcium/calmodulin-dependent protein kinase type 1 (Homo sapiens), sequence (Q14012 whole entry, looked up, the tested form may be a part): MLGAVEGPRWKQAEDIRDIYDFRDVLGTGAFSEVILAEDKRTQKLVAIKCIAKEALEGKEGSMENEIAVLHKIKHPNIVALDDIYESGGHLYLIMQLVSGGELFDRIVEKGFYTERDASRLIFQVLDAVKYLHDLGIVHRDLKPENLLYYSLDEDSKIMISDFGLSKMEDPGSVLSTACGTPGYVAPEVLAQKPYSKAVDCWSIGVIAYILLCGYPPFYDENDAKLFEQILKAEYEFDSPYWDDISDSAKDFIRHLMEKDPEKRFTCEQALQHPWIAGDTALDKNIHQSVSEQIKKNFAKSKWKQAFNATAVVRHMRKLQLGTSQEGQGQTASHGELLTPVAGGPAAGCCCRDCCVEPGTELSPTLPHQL

Series [7] deals with Casein kinase I isoform delta (Homo sapiens) (UniProt P48730). Nature of the series: Binding affinity to wild-type human full length CSNK1D (M1 to K409 residues) expressed in bacterial expression system assessed as remaining unbound target protein level at 1000 nM by Kinomescan method relative to control. The essentials:
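KINOMEscan competitive binding profile at 1 μM inhibitor. Remaining target binding reported as percent of DMSO control.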

Series [8] addresses Casein kinase I isoform gamma-3 (Homo sapiens) (UniProt Q9Y6M4). Nature of the series: Binding affinity to wild-type human full length CSNK1G3 (M1 to K447 residues) expressed in bacterial expression system assessed as remaining unbound target protein level at 1000 nM by Kinomescan method relative to control. A digest of the protocol: as §2
In series [9] the target is Myotonin-protein kinase (Homo sapiens) (UniProt Q09013). Nature of the series: Binding affinity to wild-type human partial length DMPK (V47 to V415 residues) expressed in bacterial expression system assessed as remaining unbound target protein level at 1000 nM by Kinomescan method relative to control.
Myotonin-protein kinase (Homo sapiens), sequence (Q09013 whole entry, the tested form may be a part): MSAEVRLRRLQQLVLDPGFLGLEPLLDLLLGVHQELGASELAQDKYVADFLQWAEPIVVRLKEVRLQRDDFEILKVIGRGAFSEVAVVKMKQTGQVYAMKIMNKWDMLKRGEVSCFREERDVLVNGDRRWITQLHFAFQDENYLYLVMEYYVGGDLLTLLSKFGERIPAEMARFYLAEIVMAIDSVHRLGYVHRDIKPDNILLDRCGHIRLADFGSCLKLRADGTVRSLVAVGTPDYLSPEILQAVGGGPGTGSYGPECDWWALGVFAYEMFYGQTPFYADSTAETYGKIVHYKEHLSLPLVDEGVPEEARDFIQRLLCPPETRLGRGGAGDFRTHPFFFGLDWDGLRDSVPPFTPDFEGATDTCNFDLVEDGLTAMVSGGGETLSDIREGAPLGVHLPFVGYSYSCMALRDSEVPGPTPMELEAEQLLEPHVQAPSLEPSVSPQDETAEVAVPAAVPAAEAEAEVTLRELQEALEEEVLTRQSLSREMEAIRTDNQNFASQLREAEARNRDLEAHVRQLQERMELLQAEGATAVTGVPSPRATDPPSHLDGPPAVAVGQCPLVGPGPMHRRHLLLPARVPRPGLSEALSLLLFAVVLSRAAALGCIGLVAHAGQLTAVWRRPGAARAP
In series [10] the target is Ephrin type-B receptor 4 (Homo sapiens) (UniProt P54760). As to the kind of experiment: Binding affinity to wild-type human partial length EPHB4 (H585 to G892 residues) expressed in bacterial expression system assessed as remaining unbound target protein level at 1000 nM by Kinomescan method relative to control. The essentials:
(§3)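 KINOMEscan binding panel of 468 kinases/mutants. Inhibitor was tested at a single concentration of 1 μM. Binding is reported as percent of control, defined relative to a DMSO control.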

Series [11] concerns the target Homeodomain-interacting protein kinase 2 (Homo sapiens) (UniProt Q9H2X6). Nature of the series: Binding affinity to wild-type human partial length HIPK2 (M153 to S564 residues) expressed in mammalian expression system assessed as remaining unbound target protein level at 1000 nM by Kinomescan method relative to control. A digest of the protocol: as §3
Series [12] concerns the target Inhibitor of nuclear factor kappa-B kinase subunit beta (Homo sapiens) (UniProt O14920). Nature of the series: Binding affinity to wild-type human full length IKK-beta (M1 to S756 residues) expressed in mammalian expression system assessed as remaining unbound target protein level at 1000 nM by Kinomescan method relative to control. A digest of the protocol:
as §2

Series [13] deals with Tyrosine-protein kinase Lck (Homo sapiens) (UniProt P06239). Nature of the series: Binding affinity to wild-type human partial length LCK (R207 to P509 residues) expressed in bacterial expression system assessed as remaining unbound target protein level at 1000 nM by Kinomescan method relative to control. The essentials: as §3
Series [14] addresses MAP kinase-activated protein kinase 5 (Homo sapiens) (UniProt Q8IW41). As to the kind of experiment: Binding affinity to wild-type human partial length MAPKAPK5 (M1 to D322 residues) expressed in mammalian expression system assessed as remaining unbound target protein level at 1000 nM by Kinomescan method relative to control. The essentials:
as §3

The target in series [15] is Platelet-derived growth factor receptor alpha (Homo sapiens) (UniProt P16234). As to the kind of experiment: Binding affinity to wild-type human partial length PDGFRA (V575 to D1002 residues) expressed in mammalian expression system assessed as remaining unbound target protein level at 1000 nM by Kinomescan method relative to control.
The target of series [16] is Phosphatidylinositol 4-phosphate 5-kinase type-1 gamma (Homo sapiens) (UniProt O60331). Nature of the series: Binding affinity to wild-type human partial length PIP5K1C (M1 to T668 residues) expressed in mammalian expression system assessed as remaining unbound target protein level at 1000 nM by Kinomescan method relative to control.
Series [17] addresses cAMP-dependent protein kinase catalytic subunit beta (Homo sapiens) (UniProt P22694). Nature of the series: Binding affinity to wild-type human full length PKAC-beta (M1 to F351 residues) expressed in bacterial expression system assessed as remaining unbound target protein level at 1000 nM by Kinomescan method relative to control. A digest of the protocol:
(§4)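 Profiled in a KINOMEscan binding panel with the inhibitor at a single concentration of 1 μM. Binding to each kinase was read out as percent of control, relative to a DMSO control. Strong binders were defined as those with a percent control value below 1.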

Series [18] deals with Ribosomal protein S6 kinase alpha-1 (Homo sapiens) (UniProt Q15418). Nature of the series: Binding affinity to wild-type human partial length C-termianl RSK1 kinase domain 2 (P360 to L681 residues) expressed in bacterial expression system assessed as remaining unbound target protein level at 1000 nM by Kinomescan method relative to control. The essentials: as §4
The target in series [19] is Cyclin-dependent kinase 14/Cyclin-Y (Homo sapiens, UniProt O94921). As to the kind of experiment: Inhibition of recombinant GST-tagged human full length CDK14/cyclin Y (2 to end residues). In kind it is protein-complex assay.
Cyclin-dependent kinase 14/Cyclin-Y, sequence (O94921 whole entry, the tested form may be a part): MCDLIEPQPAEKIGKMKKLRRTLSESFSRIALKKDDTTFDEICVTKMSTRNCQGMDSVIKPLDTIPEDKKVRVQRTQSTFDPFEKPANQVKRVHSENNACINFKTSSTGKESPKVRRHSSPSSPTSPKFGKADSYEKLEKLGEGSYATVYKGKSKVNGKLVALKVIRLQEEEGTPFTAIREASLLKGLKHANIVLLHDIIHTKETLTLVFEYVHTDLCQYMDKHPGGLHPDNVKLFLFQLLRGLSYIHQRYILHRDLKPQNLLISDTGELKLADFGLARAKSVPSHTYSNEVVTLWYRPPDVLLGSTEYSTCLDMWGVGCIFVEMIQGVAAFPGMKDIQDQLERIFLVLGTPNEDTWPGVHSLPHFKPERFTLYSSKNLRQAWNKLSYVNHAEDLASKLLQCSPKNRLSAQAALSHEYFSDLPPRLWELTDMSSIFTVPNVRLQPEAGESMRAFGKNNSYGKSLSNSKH
Cyclin-dependent kinase 14/Cyclin-Y, sequence (Q8ND76 whole entry, further chain, the tested form may be a part): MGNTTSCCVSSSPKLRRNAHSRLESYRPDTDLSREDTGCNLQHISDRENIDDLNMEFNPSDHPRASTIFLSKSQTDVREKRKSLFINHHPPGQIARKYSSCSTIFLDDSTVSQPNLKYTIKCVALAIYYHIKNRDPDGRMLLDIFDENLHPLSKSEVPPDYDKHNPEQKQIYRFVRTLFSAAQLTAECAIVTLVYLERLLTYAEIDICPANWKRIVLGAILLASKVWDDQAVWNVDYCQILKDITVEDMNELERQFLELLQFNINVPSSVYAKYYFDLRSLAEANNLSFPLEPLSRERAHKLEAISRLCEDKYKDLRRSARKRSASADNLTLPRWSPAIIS
Series [20] deals with Mitogen-activated protein kinase kinase kinase 12 (DLK). As to the kind of experiment: Binding affinity to wild-type human full length DLK (M1 to P859 residues) expressed in mammalian expression system assessed as remaining unbound target protein level at 1000 nM by Kinomescan method relative to control.

Inhibitor of nuclear factor kappa-B kinase subunit beta (Homo sapiens), sequence (O14920 whole entry, the tested form may be a part): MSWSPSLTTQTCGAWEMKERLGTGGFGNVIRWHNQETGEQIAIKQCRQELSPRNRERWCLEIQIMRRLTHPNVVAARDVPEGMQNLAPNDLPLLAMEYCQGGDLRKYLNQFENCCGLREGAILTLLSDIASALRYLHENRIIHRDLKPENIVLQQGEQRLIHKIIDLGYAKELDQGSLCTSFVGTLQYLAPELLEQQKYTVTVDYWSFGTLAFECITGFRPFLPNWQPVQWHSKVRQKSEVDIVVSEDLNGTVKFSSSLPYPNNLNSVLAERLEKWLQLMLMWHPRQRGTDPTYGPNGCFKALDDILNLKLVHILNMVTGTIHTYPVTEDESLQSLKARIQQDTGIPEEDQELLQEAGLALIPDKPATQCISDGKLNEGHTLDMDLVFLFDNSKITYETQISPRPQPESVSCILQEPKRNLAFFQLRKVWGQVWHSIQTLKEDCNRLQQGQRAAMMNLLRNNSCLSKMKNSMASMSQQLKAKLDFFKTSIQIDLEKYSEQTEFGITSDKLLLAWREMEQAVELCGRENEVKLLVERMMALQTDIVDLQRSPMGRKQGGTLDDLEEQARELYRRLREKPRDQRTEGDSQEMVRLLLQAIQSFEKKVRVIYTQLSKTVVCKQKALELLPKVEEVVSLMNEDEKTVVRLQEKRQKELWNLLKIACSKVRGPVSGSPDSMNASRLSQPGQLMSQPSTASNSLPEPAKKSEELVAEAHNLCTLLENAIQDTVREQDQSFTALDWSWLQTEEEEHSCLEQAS
Casein kinase I isoform delta (Homo sapiens), sequence (P48730 whole entry, looked up, the tested form may be a part, canonical isoform): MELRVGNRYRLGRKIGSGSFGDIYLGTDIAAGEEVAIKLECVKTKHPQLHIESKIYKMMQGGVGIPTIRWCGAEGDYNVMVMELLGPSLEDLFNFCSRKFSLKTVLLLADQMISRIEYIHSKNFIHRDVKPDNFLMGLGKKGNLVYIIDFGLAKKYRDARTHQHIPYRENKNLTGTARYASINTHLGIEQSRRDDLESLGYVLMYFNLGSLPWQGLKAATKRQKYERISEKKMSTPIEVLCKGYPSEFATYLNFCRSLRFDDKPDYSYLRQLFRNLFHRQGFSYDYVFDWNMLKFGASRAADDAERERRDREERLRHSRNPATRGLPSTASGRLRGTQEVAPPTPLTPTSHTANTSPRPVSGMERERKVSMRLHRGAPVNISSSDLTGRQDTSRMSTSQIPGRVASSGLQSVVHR
Ephrin type-B receptor 4 (Homo sapiens), sequence (P54760 whole entry, the tested form may be a part): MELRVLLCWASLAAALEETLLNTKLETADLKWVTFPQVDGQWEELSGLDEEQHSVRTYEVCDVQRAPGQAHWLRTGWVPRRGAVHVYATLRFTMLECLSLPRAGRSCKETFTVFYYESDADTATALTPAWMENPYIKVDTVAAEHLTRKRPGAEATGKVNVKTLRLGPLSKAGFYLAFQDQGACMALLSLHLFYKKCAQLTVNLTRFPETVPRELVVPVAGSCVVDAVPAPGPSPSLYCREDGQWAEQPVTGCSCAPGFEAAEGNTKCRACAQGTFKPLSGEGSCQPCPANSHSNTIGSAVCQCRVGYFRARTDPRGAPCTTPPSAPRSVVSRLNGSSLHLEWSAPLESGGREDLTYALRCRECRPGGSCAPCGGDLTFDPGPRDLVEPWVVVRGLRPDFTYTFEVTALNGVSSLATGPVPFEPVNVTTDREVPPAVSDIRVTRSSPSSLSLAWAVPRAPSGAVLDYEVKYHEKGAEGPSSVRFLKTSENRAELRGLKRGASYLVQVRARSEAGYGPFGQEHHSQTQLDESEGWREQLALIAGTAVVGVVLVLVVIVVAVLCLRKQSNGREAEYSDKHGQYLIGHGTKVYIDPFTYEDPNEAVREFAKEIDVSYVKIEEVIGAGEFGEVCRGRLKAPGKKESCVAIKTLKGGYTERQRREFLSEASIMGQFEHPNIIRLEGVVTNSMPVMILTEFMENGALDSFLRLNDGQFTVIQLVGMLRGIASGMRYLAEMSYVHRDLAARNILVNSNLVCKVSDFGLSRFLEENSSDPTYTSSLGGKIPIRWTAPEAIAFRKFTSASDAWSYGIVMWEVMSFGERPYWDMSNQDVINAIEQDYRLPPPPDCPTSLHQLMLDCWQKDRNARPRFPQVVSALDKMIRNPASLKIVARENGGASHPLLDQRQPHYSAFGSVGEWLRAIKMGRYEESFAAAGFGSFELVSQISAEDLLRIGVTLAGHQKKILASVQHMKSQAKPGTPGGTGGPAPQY
Tyrosine-protein kinase receptor UFO (Homo sapiens), sequence (P30530 whole entry, the tested form may be a part): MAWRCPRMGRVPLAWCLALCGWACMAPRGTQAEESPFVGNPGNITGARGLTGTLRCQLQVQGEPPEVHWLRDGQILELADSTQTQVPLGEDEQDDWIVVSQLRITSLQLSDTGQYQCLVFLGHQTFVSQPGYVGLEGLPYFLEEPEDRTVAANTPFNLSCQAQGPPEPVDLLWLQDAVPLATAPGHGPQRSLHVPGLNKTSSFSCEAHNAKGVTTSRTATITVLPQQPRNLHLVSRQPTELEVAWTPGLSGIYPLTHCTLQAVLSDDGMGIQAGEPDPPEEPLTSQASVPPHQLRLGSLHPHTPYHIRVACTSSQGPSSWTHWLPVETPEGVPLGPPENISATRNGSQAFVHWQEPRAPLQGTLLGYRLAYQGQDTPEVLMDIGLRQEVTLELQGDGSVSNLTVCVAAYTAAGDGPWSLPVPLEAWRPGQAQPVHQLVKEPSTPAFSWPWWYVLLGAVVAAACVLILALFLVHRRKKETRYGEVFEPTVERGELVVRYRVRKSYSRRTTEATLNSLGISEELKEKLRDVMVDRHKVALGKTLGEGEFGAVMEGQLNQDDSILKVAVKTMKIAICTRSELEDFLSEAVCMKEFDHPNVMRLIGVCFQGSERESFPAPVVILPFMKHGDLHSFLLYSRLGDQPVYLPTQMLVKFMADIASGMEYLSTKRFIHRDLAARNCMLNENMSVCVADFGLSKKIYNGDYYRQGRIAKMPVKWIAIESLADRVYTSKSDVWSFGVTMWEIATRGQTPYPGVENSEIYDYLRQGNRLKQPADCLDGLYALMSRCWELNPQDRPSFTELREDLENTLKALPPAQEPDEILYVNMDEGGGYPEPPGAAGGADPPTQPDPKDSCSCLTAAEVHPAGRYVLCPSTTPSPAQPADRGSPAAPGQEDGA

As usually defined, the GI50 is the concentration giving 50% growth inhibition. A higher GI50 goes with lower sensitivity of the cells. The term Cmax denotes the maximum level reached in the sampled fluid or tissue. What is called AUC(0-t) is the area under the concentration-time curve up to a stated or last time point. The low end stands for less exposure, the high end for more exposure. As usually defined, the AUC(0-inf) is total exposure, with the tail of the curve extrapolated. A low value points to low exposure. For orientation: clearance means the volume of plasma or blood freed of the substance per unit of time. A low value points to a low capacity for elimination. The IC50 is the concentration needed to halve the response being measured. As for `COCCN[C@H]1CC[C@H](Nc2cc(-c3csc(NCC4(C#N)CCOCC4)n3)c(Cl)cn2)CC1`, the 50% growth inhibitory concentration (GI50) with HL-60 worked out at 56 nM. In [1], the maximum concentration (Cmax) came out at 1470 ng/mL. For the same compound, in [2], the AUC(0-t) was 393 ng·h/mL. The AUC(0-inf) in series [3] amounted to 1990 ng·h/mL. Further, the clearance in series [4] is 123 mL/min/kg. Moreover, the Activity in [5] turned out to be 91%; in [6], 89%; in [7], 66%; in series [8] it was 90%; in [9], 100%; in series [10], 86%. Besides, the Activity in [11] amounted to 74%; in [12], 90%; in series [13], 81%; in series [14], 93%; in series [15] it was 100%; in series [16], 100%. Moreover, the Activity in series [17] is 92%; in series [18] it was 100%; in series [20] it was 100%. The IC50 in [19] is 1680 nM.
